Results on 41 compounds are retold here after ChEMBL document CHEMBL3425495, “Perturbation of the c-Myc-Max protein-protein interaction via synthetic α-helix mimetics” (J Med Chem, 2015).

The source made the active and inactive calls. The calls are words filed in the database; no cut-off is given here.

The IC50 is the point on the concentration scale where inhibition reaches its midpoint.

Test [1] has as its target T1, c-Myc/Max (Homo sapiens, UniProt P01106+P61244). Kind of test: Disruption of human recombinant c-Myc-Max(S)/DNA (unknown origin) binding assessed as complex level at 100 uM by electrophoretic mobility shift assay relative to control. Type of test: protein-complex assay. The method, boiled down:
(§1)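 Recombinant c-Myc 353–437 bHLH-ZIP with full-length Max(S), or Max(L) alone, from E. coli (His₆ removed by TEV), each 30 nM, with 30 nM HEX-labelled double-stranded oligonucleotide bearing a c-Myc site; buffer 1× PBS pH 7.3, 1 mM EDTA, 0.1% NP40, 5% glycerol, 1 mM DTT, 400 µg/mL BSA; complex level relative to DMSO control; three independent EMSAs.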

Test [2] has as its target T1, c-Myc/Max. Kind of test: Disruption of human recombinant c-Myc-Max/DNA (unknown origin) binding assessed as complex level by electrophoretic mobility shift assay relative to control. In kind it is protein-complex assay. The method, boiled down:
as §1
On the technique in general: In EMSA bound probe runs differently from free probe, usually more slowly.

In test [3] the test system is Daudi. Nature of the test: Antiproliferative activity against c-Myc-overexpressing human Daudi cells after 3 days by MTT assay. Type of test: functional, cell-based. To be noted: 72 h. The procedure, abridged:
(§2)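 Cells at >90% viability seeded at 2×10³ cells/well in fresh growth medium with 10-point serial dilutions of compound; 3-day incubation; viability by MTT, relative to untreated cells; each point in at least triplicate; IC50 from dose–response. HO15.19-wt-Myc are myc−/− rat fibroblasts with c-Myc restored by stable retroviral transduction.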
A general note: Tetrazolium dyes change colour on reduction, which living cells bring about.

Test [4] is described as follows: Antiproliferative activity against c-Myc-overexpressing human HL60 cells after 3 days by MTT assay. In kind it is functional, cell-based. To be noted: HL-60, 72 h. The procedure, abridged:
as §2

Test [5] is described as follows: Cell cycle arrest in human HL60 cells assessed as accumulation at G2/M phase at 20 uM after 24 hrs by propidium iodide staining-based flow cytometric analysis (reference value: 11.2%). To be noted: HL-60. Type of test: functional. Background: A flow cytometer gives signals particle by particle.
Test [6] can be described thus: Cell cycle arrest in human HL60 cells assessed as accumulation at G2/M phase at 40 uM after 24 hrs by propidium iodide staining-based flow cytometric analysis (reference value: 11.2%). Type of test: functional. The conditions noted are these: HL-60.
In test [7] the target is T1, c-Myc/Max. Kind of test: Induction of dissociation of […]-Max in human HL60 cells at 40 to 72 uM after 6 hrs by Co-immunoprecipitation (Co-IP) assay. In kind it is cell-based. To be noted: HL-60. The method, boiled down:
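About 5×10⁶ HL60 cells exposed 6 h to compound or DMSO; lysed in IP buffer; 300 µg cleared lysate immunoprecipitated overnight at 4 °C with anti-Max (1:200) and protein G-Sepharose; 10% SDS-PAGE, immunoblot with anti-c-Myc 9E10 (1:1000); input lysate kept for comparison.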

The nature of test [8]: Cell cycle arrest in human HL60 cells assessed as accumulation at G0/G1 phase at 20 uM after 24 hrs by propidium iodide staining-based flow cytometric analysis (reference value: 39%). Type of test: functional. The conditions noted are these: HL-60.
Test [9] can be described thus: Cell cycle arrest in human HL60 cells assessed as accumulation at S phase at 40 uM after 24 hrs by propidium iodide staining-based flow cytometric analysis (reference value: 49%). In kind it is functional. The conditions noted are these: HL-60.
Test [10] is described as follows: Cell cycle arrest in human HL60 cells assessed as accumulation at S phase at 20 uM after 24 hrs by propidium iodide staining-based flow cytometric analysis (reference value: 49%). In kind it is functional. To be noted: HL-60.
Test [11] is described as follows: Cell cycle arrest in human HL60 cells assessed as accumulation at G0/G1 phase at 40 uM after 24 hrs by propidium iodide staining-based flow cytometric analysis (reference value: 39%). In kind it is functional. The conditions noted are these: HL-60.

T1 sequence (P01106 whole entry): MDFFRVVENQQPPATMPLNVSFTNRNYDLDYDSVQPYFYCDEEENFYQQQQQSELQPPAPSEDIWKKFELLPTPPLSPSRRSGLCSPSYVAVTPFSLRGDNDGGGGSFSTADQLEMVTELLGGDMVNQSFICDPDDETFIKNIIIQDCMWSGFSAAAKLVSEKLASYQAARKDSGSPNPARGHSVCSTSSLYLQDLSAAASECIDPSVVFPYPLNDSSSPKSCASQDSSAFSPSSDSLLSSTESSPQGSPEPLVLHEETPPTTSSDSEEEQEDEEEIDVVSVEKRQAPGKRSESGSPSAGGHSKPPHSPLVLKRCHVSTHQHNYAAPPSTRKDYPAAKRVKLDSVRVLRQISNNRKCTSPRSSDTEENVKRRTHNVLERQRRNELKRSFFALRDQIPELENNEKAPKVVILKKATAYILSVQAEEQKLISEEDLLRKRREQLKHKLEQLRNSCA
T1 sequence (P61244 whole entry): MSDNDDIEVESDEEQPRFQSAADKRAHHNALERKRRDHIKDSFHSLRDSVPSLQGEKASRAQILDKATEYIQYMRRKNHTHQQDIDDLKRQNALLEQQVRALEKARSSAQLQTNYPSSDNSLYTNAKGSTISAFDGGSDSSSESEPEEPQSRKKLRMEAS

Turning to `COC(=O)c1ccc(NC(=O)c2ccc([N+](=O)[O-])c(OC(C)C)c2)c(OCC(C)C)c1`, the Activity in [1] came out at 70%. For the compound `COC(=O)c1ccc(NC(=O)c2ccc([N+](=O)[O-])c(OC3Cc4ccccc4C3)c2)c(OCc2ccccc2)c1`, the Activity in test [1] was 78%.

Consider `CC(C)COc1cc(C(=O)O)ccc1NC(=O)c1ccc([N+](=O)[O-])c(OCc2ccccn2)c1`, for which the Activity in [1] was 100%. Same read-out and setting: then `CC(C)COc1cc(C(=O)Nc2ccc(C(=O)O)cc2OCc2ccccn2)ccc1[N+](=O)[O-]`, with 116%. Still for that read-out and setting: for `COc1cc(C(=O)O)ccc1NC(=O)c1ccc([N+](=O)[O-])c(OC)c1` the value was 94%; for `CC(C)COc1cc(C(=O)Nc2ccc(C(=O)O)cc2OCC(C)C)ccc1N`, 105%. For the compound `CC(C)COc1nc(C(=O)O)ccc1NC(=O)c1ccc([N+](=O)[O-])c(OCC(C)C)n1`, the IC50 in test [2] was 23.8 µM; in test [3] it was 11.1 µM; in test [4], 30.3 µM. The Activity in test [1] turned out to be 0%.

Turning to `CC(C)COc1cc(C(=O)O)ccc1NC(=O)c1ccc([N+](=O)[O-])c(OCC(C)C)c1`, the IC50 in test [2] turned out to be 20.2 µM; in test [3] it was 22.9 µM; in test [4], 39.9 µM. The Activity in test [1] is 0%. `COC(=O)c1ccc(NC(=O)c2ccc([N+](=O)[O-])c(OCc3ccccc3)c2)c(OCC(C)C)c1`: the Activity in test [1] stood at 75%. The same measure, in the same setting: for `COC(=O)c1ccc(NC(=O)c2ccc([N+](=O)[O-])c(OC(C)C)c2)c(OC2Cc3ccccc3C2)c1` the value was 109%; for `COC(=O)c1ccc(NC(=O)c2ccc([N+](=O)[O-])c(OCc3cccc4ccccc34)c2)c(OCC(C)C)c1`, 109%. Turning to `CCc1ccc(/C=C2\SC(=S)NC2=O)cc1`, the Activity came out at 10% in test [5]; 5.6% in [6]; 48% in test [8]; 35% in test [9]; 42% in [10]; 59.3% in test [11]. In test [7], the outcome was inactive. As to `CC(C)COc1cccc(C(=O)Nc2ccc(C(=O)O)cc2OCC(C)C)c1`, the Activity in test [1] worked out at 97%. Regarding `CC(C)COc1cc(C(=O)Nc2ccc(C(=O)O)cc2OCc2cccnc2)ccc1[N+](=O)[O-]`, the Activity in test [1] came to 75%. On to `CC(C)COc1cc(C(=O)O)ccc1NC(=O)c1ccc(N)c(OC2Cc3ccccc3C2)c1`, for which, in [1], the Activity is 87%.

Consider `COC(=O)c1ccc(NC(=O)c2ccc([N+](=O)[O-])c(OCc3ccccc3)c2)c(OCc2ccccc2)c1`, for which the Activity in test [1] came out at 85%. The same measure, in the same setting: then `CC(C)COc1cc(C(=O)N(CC(=O)O)CC(=O)O)ccc1NC(=O)c1ccc([N+](=O)[O-])c(OCC(C)C)c1`, with 99%; and `COC(=O)c1ccc(NC(=O)c2ccc([N+](=O)[O-])c(OCc3cccc4ccccc34)c2)c(OC2Cc3ccccc3C2)c1`, with 117%. Regarding `COC(=O)c1ccc(NC(=O)c2ccc([N+](=O)[O-])c(OCc3ccccc3)c2)c(OC2Cc3ccccc3C2)c1`, the Activity in test [1] was 112%. For the compound `CC(C)COc1cc(C(=O)NCC(=O)O)ccc1NC(=O)c1ccc([N+](=O)[O-])c(OCC(C)C)c1`, in test [1], the Activity is 107%. On the same count and under the same terms, for `O=C(O)c1ccc(NC(=O)c2ccc([N+](=O)[O-])cc2)cc1` the value was 87%; for `COC(=O)c1ccc(NC(=O)c2ccc([N+](=O)[O-])c(OCc3cccc4ccccc34)c2)c(OCc2ccccc2)c1`, 88%; for `COC(=O)c1ccc(NC(=O)c2ccc([N+](=O)[O-])c(OC3Cc4ccccc4C3)c2)c(OCC(C)C)c1`, 90%. As to `CC(C)COc1cc(C(=O)O)ccc1NC(=O)c1ccc([N+](=O)[O-])c(OCc2ccccc2)c1`, the IC50 in [2] was found to be 43 µM; in test [3], 25.6 µM. Take `CC(C)COc1nc(C(=O)Nc2ccc(C(=O)O)nc2OCC(C)C)ccc1N`: the Activity in test [1] was found to be 79%. With `COC(=O)c1ccc(NC(=O)c2ccc([N+](=O)[O-])c(OC3Cc4ccccc4C3)c2)c(OC2Cc3ccccc3C2)c1`, the Activity in [1] is 100%. Same read-out and setting: for `CC(C)COc1cc(C(=O)O)ccc1NC(=O)c1ccc([N+](=O)[O-])cc1OCC(C)C` the value was 120%.

Turning to `CC(C)COc1cc(C(=O)Nc2ccc(C(=O)O)cc2OCC(C)C)ccc1NC(=O)COCC(=O)O`, the Activity in test [1] came out at 89%. The same measure, in the same setting: then `CC(C)COc1cc(NC(=O)c2ccc([N+](=O)[O-])cc2OCC(C)C)ccc1C(=O)O`, with 96%; and `CC(C)COc1cc(C(=O)Nc2ccc(C(=O)O)cc2OCC(C)C)ccc1NC(=O)C(=O)O`, with 99%. Still for that read-out and setting: for `CC(C)COc1cc(NC(=O)c2ccc([N+](=O)[O-])c(OCC(C)C)c2)ccc1C(=O)O` the value was 80%.

As for `CCOC(=O)C(=O)Nc1ccc(C(=O)Nc2ccc(C(=O)O)cc2OCC(C)C)cc1OCC(C)C`, the 50% inhibitory concentration (IC50) is 5.6 µM in test [2], > 50 µM in test [3] and > 50 µM in [4]. Besides, the Activity in test [1] stood at 0%. With `CC(C)COc1cc(C(=O)O)ccc1NC(=O)c1ccc([N+](=O)[O-])c(OC2Cc3ccccc3C2)c1`, in [1], the Activity is 65%.

For `CC(C)COc1cc(C(=O)Nc2ccc(C(=O)O)cc2OCc2ccccc2)ccc1[N+](=O)[O-]`, the Activity in test [1] came out at 104%. Still for that read-out and setting: then `CC(C)COc1cc(C(=O)Nc2ccc(C(=O)O)cc2OCc2ccncc2)ccc1[N+](=O)[O-]`, with 87%. Consider `CC(C)Oc1cc(C(=O)O)ccc1NC(=O)c1ccc([N+](=O)[O-])c(OC(C)C)c1`, for which the Activity in test [1] worked out at 47%. For `CC(C)COc1cc(C(=O)O)ccc1NC(=O)c1ccc([N+](=O)[O-])c(OCC(C)C)n1`, the IC50 in [2] turned out to be 43.8 µM; in test [3] it was 11.2 µM; in [4] it was 21.5 µM. For the same compound, the Activity in test [1] is 0%. For the compound `COC(=O)c1ccc(NC(=O)c2ccc([N+](=O)[O-])c(OCC(C)C)c2)c(OCC(C)C)c1`, in test [1], the Activity was 112%. The same measure, in the same setting: for `COC(=O)c1ccc(NC(=O)c2ccc([N+](=O)[O-])c(OC(C)C)c2)c(OCc2ccccc2)c1` the value was 73%; for `CC(C)COc1cc(C(=O)Nc2ccc(C(=O)O)cc2)ccc1[N+](=O)[O-]`, 81%. Still for that read-out and setting: then `CC(C)COc1cc(C(=O)O)ccc1NC(=O)c1ccc([N+](=O)[O-])cc1`, with 90%.
